{"data": "Measured values pooled from the literature", "cell line": "SK-MEL-5", "effect on": "cell growth or viability", "note": "Protocols differ between the studies behind these lines."}
{"SMILES": "COc1cccc(Oc2ccccc2NC(=O)CNC(=O)c2cccc3ccccc23)c1", "assay": "SRB", "setting": "48 h", "endpoint": "GI50", "result": "219 nM"}
{"SMILES": "O=C1NCCc2[nH]c(-c3ccncc3)cc21", "endpoint": "IC50", "result": "> 10000 nM"}
{"SMILES": "COc1ccc(-c2ccc(-c3ccc(C(=N)N)nc3)s2)cc1", "assay": "SRB", "endpoint": "GI50", "result": "1790 nM"}
{"SMILES": "O=C1NC(=NCc2cccs2)S/C1=C\\c1ccc2ncccc2c1", "endpoint": "IC50", "result": "> 10000 nM"}
{"SMILES": "COc1ccccc1/C=C/C(=O)c1ccc(OC)c(S(N)(=O)=O)c1", "assay": "SRB", "setting": "48 h", "endpoint": "GI50", "result": "3900 nM"}
{"SMILES": "COc1cc(-c2ccc(-c3ccc(C(=N)N)nc3)s2)cc(OC)c1OC", "assay": "SRB", "endpoint": "GI50", "result": "1670 nM"}
{"SMILES": "COc1ccc(C(=O)/C=C/c2cccnc2)cc1S(N)(=O)=O", "assay": "SRB", "setting": "48 h", "endpoint": "GI50", "result": "14800 nM"}
{"SMILES": "Cc1ncsc1-c1ccc(CNC(=O)[C@@H]2C[C@H](O)CN2C(=O)[C@@H](NC(=O)C2(F)CC2)C(C)(C)C)c(OCCc2ccc(CN3CCN(c4cc(-c5ccccc5O)nnc4N)CC3)cc2)c1", "assay": "ATP luminescence", "setting": "7 days", "endpoint": "IC50", "result": "540 nM"}
